# From ChEMBL document CHEMBL1255448, “The 6-aminoquinolone WC5 inhibits human cytomegalovirus replication at an early stage by interfering with the transactivating activity of viral immediate-early 2 protein” (Antimicrob Agents Chemother, 2010)
# The source made the active and inactive calls. No cut-off for these calls is given here. *1 amine or outer side, *2 acyl side, *3 side chain or, on linkers, in order; H or OH if unused. Where a SMILES comes first, the peptide text is derived from it. Bridges are numbered along the chain shown (N, C = ends). Roman numbers before positions name the chains, in order. [ ]: non-standard residue; d: D form. Actinocin(9to1) = Cc1c2oc3c(C)ccc(C(=O)[*:1])c3nc-2c(C(=O)[*:2])c(N)c1=O; NMeV = CN[C@H](C(=O)O)C(C)C; Sar = CNCC(=O)O
# What was measured:
# Human betaherpesvirus 5 [1] = test: Antiviral activity against human cytomegalovirus AD169 infected in human HFF assessed as inhibition of plaque formation by plaque reduction assay; type: functional, organism-based; conditions: Human betaherpesvirus 5, AD169
# Procedure, shortened: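 Plaque reduction against AD169 in HFF. EC50 is the concentration giving 50% inhibition of plaque formation, reported as mean ± SD of at least three independent experiments run in duplicate.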
# Human betaherpesvirus 5 [2] = test: Antiviral activity against 0.1 MOI human cytomegalovirus AD169 infected in human HFF assessed as inhibition of viral replication up to 72 hrs post infection; type: functional, organism-based
# [3] = Selectivity index, ratio of CC50 for human HFF to EC50 for human cytomegalovirus AD169
# Procedure, shortened: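 Selectivity index is CC50 from the HFF MTT assay divided by EC50 from the AD169 plaque reduction assay in HFF.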
# Human betaherpesvirus 5 [4] = test: Antiviral activity against 0.1 MOI human cytomegalovirus AD169 infected in human HFF assessed as virus yield reduction by yield reduction assay; type: functional, organism-based; conditions: Human betaherpesvirus 5, AD169
# Human betaherpesvirus 5 [5] = test: Antiviral activity against 1 MOI human cytomegalovirus AD169 infected in human HFF assessed as virus yield reduction by yield reduction assay; type: functional, organism-based; conditions: Human betaherpesvirus 5, AD169
# Human betaherpesvirus 5 [6] = test: Antiviral activity against 0.1 MOI human cytomegalovirus AD169 infected in human HFF assessed as inhibition of immediate early phase P72 protein expression after 24 hrs by Western blot analysis; type: functional, organism-based
# Procedure, shortened: (§1)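 HFF infected with HCMV AD169 at MOI 0.1 PFU/cell, treated with 50 µM compound or 0.2% DMSO. ActD 5 µg/ml, CHX 75 µg/ml and FOS 750 µM served as controls. Harvests at 24, 48 and 72 h p.i. were lysed in NP-40 buffer, then SDS-PAGE and PVDF blotting. Probes were anti-IE1/IE2 (p72/p86) MAb or anti-UL55, then HRP secondary and ECL. β-actin reprobe was the internal control.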
# Human betaherpesvirus 5 [7] = test: Antiviral activity against 0.1 MOI human cytomegalovirus AD169 infected in human HFF assessed as inhibition of early phase UL54 mRNA expression after 16 hrs by RT-PCR analysis
# Human betaherpesvirus 5 [8] = test: Antiviral activity against 0.1 MOI human cytomegalovirus AD169 infected in human HFF assessed as inhibition of immediate early phase P86 protein expression after 24 hrs by Western blot analysis; type: functional, organism-based; procedure, shortened: as §1
# Human betaherpesvirus 5 [9] = test: Antiviral activity against 0.1 MOI human cytomegalovirus AD169 infected in human HFF assessed as inhibition of early phase UL84 mRNA expression after 16 hrs by RT-PCR analysis
# Human betaherpesvirus 5 [10] = test: Antiviral activity against 0.1 MOI human cytomegalovirus AD169 infected in human HFF assessed as inhibition of early phase mRNA expression after 48 hrs by RT-PCR analysis; type: functional, organism-based
# Procedure, shortened: (§2)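 HFF seeded at 6×10^5 per well, infected with AD169 at MOI 0.1 PFU/cell, then given 50 µM drug or 0.2% DMSO. ActD 5 µg/ml, CHX 75 µg/ml and FOS 750 µM served as IE, E and L transcription controls. Total RNA was taken at 16 and 48 h p.i.; 1 µg was reverse-transcribed with random hexamers and MuLV RT. PCR used UL122/UL123 (IE), UL54/UL84 (E) and UL55/UL75 (L) primers with a β-actin control, and products were read on ethidium bromide agarose gels.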
# Human betaherpesvirus 5 [11] = test: Antiviral activity against 0.1 MOI human cytomegalovirus AD169 infected in human HFF assessed as inhibition of immediate early phase mRNA expression after 48 hrs by RT-PCR analysis; type: functional, organism-based; procedure, shortened: as §2
# Human betaherpesvirus 5 [12] = test: Antiviral activity against 0.1 MOI human cytomegalovirus AD169 infected in human HFF assessed as inhibition of immediate early phase mRNA expression after 16 hrs by RT-PCR analysis; type: functional, organism-based; procedure, shortened: as §2
# Human betaherpesvirus 5 [13] = test: Antiviral activity against 0.1 MOI human cytomegalovirus AD169 infected in human HFF assessed as inhibition of late phase mRNA expression after 16 hrs by RT-PCR analysis; type: functional, organism-based; procedure, shortened: as §2
# Human betaherpesvirus 5 [14] = test: Antiviral activity against 0.1 MOI human cytomegalovirus AD169 infected in human HFF assessed as inhibition of early phase mRNA expression after 16 hrs by RT-PCR analysis; type: functional, organism-based; procedure, shortened: as §2
# Human betaherpesvirus 5 [15] = test: Antiviral activity against 0.1 MOI human cytomegalovirus AD169 infected in human U373-MG cells expressing UL112/113-EGFP reporter assessed as inhibition of EGFP expression after 48 hrs of infection by confocal fluorescence microscopy; type: functional, organism-based; conditions: U-373MG ATCC
# Procedure, shortened: (§3)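 Stable U373-MG reporter cells were seeded on coverslips at 3×10^5 per well and infected with AD169 at MOI 0.1 or 0.5. They were then treated with 50 µM drug, 5 µM fomivirsen (also given 1 h before and during infection) or 0.2% DMSO. At 48 h p.i. cells were fixed in 4% paraformaldehyde for 15 min, and EGFP-positive cells were counted by confocal microscopy at 20×.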
# Human betaherpesvirus 5 [16] = test: Antiviral activity against 0.1 MOI human cytomegalovirus AD169 infected in human U373-MG cells expressing UL54-EGFP reporter assessed as inhibition of EGFP expression after 48 hrs of infection by confocal fluorescence microscopy; type: functional, organism-based; conditions: U-373MG ATCC; procedure, shortened: as §3
# Human betaherpesvirus 5 [17] = test: Antiviral activity against human cytomegalovirus AD169 in human HFF assessed as reduction of viral attachment to fibroblast after 2 hrs at 37 degC; type: functional, organism-based
# [18] = Cytotoxicity against human HFF by MTT assay; type: cell-based; conditions: HFF cells
# Procedure, shortened: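 Cytotoxicity in HFF was measured by MTT reduction. CC50 is the concentration causing 50% cytotoxicity, reported as mean ± SD of at least three independent experiments run in quadruplicate.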
# [19] = Inhibition of human cytomegalovirus DNA polymerase catalytic subunit UL54 assessed as incorporation of [3H]dTTP; parameters: species or system Human betaherpesvirus 5
# Procedure, shortened: (§4)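 Filter-based assay with purified baculovirus-expressed UL54 catalytic subunit, alone or with UL44 accessory subunit. Incorporation of [3H]dTTP into poly(dA)-oligo(dT)12-18 template-primer was measured across serial compound dilutions, with FOS as control. Means ± standard deviations from four independent experiments.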
# [20] = Inhibition of human cytomegalovirus DNA polymerase catalytic subunit UL54/UL44 assessed as incorporation of [3H]dTTP; parameters: species or system Human betaherpesvirus 5; procedure, shortened: as §4
# Human betaherpesvirus 5 [21] = test: Antiviral activity against 0.1 MOI human cytomegalovirus AD169 infected in human HFF assessed as inhibition of late phase UL55 protein expression after 72 hrs of infection by Western blot analysis; type: functional, organism-based; procedure, shortened: as §1
Compound,EC50 (Human betaherpesvirus 5 [1]),Selectivity Index [3],CC50 [18],also measured
Nc1nc2c(ncn2COC(CO)CO)c(=O)[nH]1 [GANCICLOVIR],1.9 µM,289,–,Activity (Human betaherpesvirus 5 [2]): inactive; EC90 (Human betaherpesvirus 5 [4]): 1 µM; EC90 (Human betaherpesvirus 5 [5]): 0.8 µM
C[C@@H]1C[C@@H]([C@H](O)CC2CC(=O)NC(=O)C2)C(=O)[C@@H](C)C1,–,–,–,inhibition (Human betaherpesvirus 5 [6]): Active; inhibition (Human betaherpesvirus 5 [7]): Active; inhibition (Human betaherpesvirus 5 [8]): Active; inhibition (Human betaherpesvirus 5 [9]): Active
"Cc1c2oc3c(C)ccc(C(=O)N[C@@H]4C(=O)N[C@H](C(C)C)C(=O)N5CCC[C@H]5C(=O)N(C)CC(=O)N(C)[C@@H](C(C)C)C(=O)O[C@@H]4C)c3nc-2c(C(=O)N[C@@H]2C(=O)N[C@H](C(C)C)C(=O)N3CCC[C@H]3C(=O)N(C)CC(=O)N(C)[C@@H](C(C)C)C(=O)O[C@@H]2C)c(N)c1=O (I: T[dV]P[Sar][NMeV] / II: T[dV]P[Sar][NMeV]; ester I:1-I:C, II:1-II:C; linker I:N-II:N via Actinocin(9to1))",–,–,–,inhibition (Human betaherpesvirus 5 [10]): inactive; inhibition (Human betaherpesvirus 5 [11]): inactive; inhibition (Human betaherpesvirus 5 [12]): inactive; inhibition (Human betaherpesvirus 5 [13]): inactive; inhibition (Human betaherpesvirus 5 [14]): inactive
FOMIVIRSEN SODIUM,–,–,–,inhibition (Human betaherpesvirus 5 [15]): Active; inhibition (Human betaherpesvirus 5 [16]): Active
Nc1cc2c(=O)c(C(=O)O)cn(C3CC3)c2cc1N1CCN(c2nc3ccccc3s2)CC1,0.02 µM,225,–,–
Cc1cn([C@H]2C[C@H](OP(O)(=S)OC[C@H]3O[C@@H](n4ccc(N)nc4=O)C[C@@H]3OP(O)(=S)OC[C@H]3O[C@@H](n4cnc5c(=O)[nH]c(N)nc54)C[C@@H]3OP(O)(=S)OC[C@H]3O[C@@H](n4cc(C)c(=O)[nH]c4=O)C[C@@H]3OP(O)(=S)OC[C@H]3O[C@@H](n4ccc(N)nc4=O)C[C@@H]3OP(O)(=S)OC[C@H]3O[C@@H](N4C(=O)C5N=CNC5N=C4N)C[C@@H]3OP(O)(=S)OC[C@H]3O[C@@H](n4cc(C)c(=O)[nH]c4=O)C[C@@H]3OP(O)(=S)OC[C@H]3O[C@@H](n4cc(C)c(=O)[nH]c4=O)C[C@@H]3OP(O)(=S)OC[C@H]3O[C@@H](n4cc(C)c(=O)[nH]c4=O)C[C@@H]3OP(O)(=S)OC[C@H]3O[C@@H](n4cc(C)c(=O)[nH]c4=O)C[C@@H]3OP(O)(=S)OC[C@H]3O[C@@H](N4C=NC5C(=O)NC(N)=NC54)C[C@@H]3OP(O)(=S)OC[C@H]3O[C@@H](n4cc(C)c(=O)[nH]c4=O)C[C@@H]3OP(O)(=S)OC[C@H]3O[C@@H](n4ccc(N)nc4=O)C[C@@H]3OP(O)(=S)OC[C@H]3O[C@@H](N4C=NC5C(=O)NC(N)=NC54)C[C@@H]3OP(O)(=S)OC[C@H]3O[C@@H](n4cc(C)c(=O)[nH]c4=O)C[C@@H]3OP(O)(=S)OC[C@H]3O[C@@H](n4cc(C)c(=O)[nH]c4=O)C[C@@H]3OP(O)(=S)OC[C@H]3O[C@@H](n4cc(C)c(=O)[nH]c4=O)C[C@@H]3OP(O)(=S)OC[C@H]3O[C@@H](n4cc(C)c(=O)[nH]c4=O)C[C@@H]3OP(O)(=S)OC[C@H]3O[C@@H](n4cnc5c(=O)[nH]c(N)nc54)C[C@@H]3OP(O)(=S)OC[C@H]3O[C@@H](n4cc(C)c(=O)[nH]c4=O)C[C@@H]3OP(O)(=S)OC[C@H]3O[C@@H](n4ccc(N)nc4=O)C[C@@H]3OP(O)(=S)OC[C@H]3O[C@@H](N4C=NC5C(=O)NC(N)=NC54)C[C@@H]3OP(O)(=S)OC[C@H]3O[C@@H](n4cc(C)c(=O)[nH]c4=O)C[C@@H]3OP(O)(=S)OC[C@H]3O[C@@H](n4cc(C)c(=O)[nH]c4=O)C[C@@H]3O)[C@@H](CO)O2)c(=O)[nH]c1=O (stereo partly specified),–,–,–,Activity (Human betaherpesvirus 5 [17]): Active
CC(C)(C)n1cc(C(=O)O)c(=O)c2cc(N)c(N3CCN(c4nc5ccccc5s4)CC3)cc21,0.18 µM,32,5.8 µM,–
Cn1cc(C(=O)O)c(=O)c2cc(N)c(N3CCN(c4ccccn4)CC3)cc21,0.7 µM,77,–,–
O=C(O)c1cn(C2CC2)c2cc(N3CCN(c4ccccn4)CC3)ccc2c1=O,5.6 µM,70,390 µM,–
CCOC(=O)c1cn(C2CC2)c2cc(N3CCN(c4ccccn4)CC3)c(N)cc2c1=O,> 50 µM,> 8,409 µM,–
O=C(NCP(=O)(O)O)OCc1ccccc1 [(BENZYLOXYCARBONYLAMINO)METHYLPHOSPHONIC ACID],–,–,–,IC50 [19]: 3.1 µM; IC50 [20]: 5.5 µM; inhibition (Human betaherpesvirus 5 [21]): Active
CC(C)(C)n1cc(C(=O)O)c(=O)c2cc(N)c(N3CCN(c4ccccn4)CC3)cc21,36.7 µM,>=13,≥ 475 µM,–
